Consider three compounds from ChEMBL document CHEMBL1773005, “The antibacterial ent-eusynstyelamide B and eusynstyelamides D, E, and F from the Arctic bryozoan Tegella cf. spitzbergensis” (J Nat Prod, 2011).

One may read the MIC as the smallest concentration in the dilution series that meets the test's criterion for growth inhibition. Lower therefore signals a more susceptible organism. One may read the IC50 as the concentration at which inhibition is half-maximal. High values mean weaker potency, low ones greater potency.

The test system of test [1] is Escherichia coli. In words: Antibacterial activity against Escherichia coli ATCC 25922 after 24 hrs by microtiter plate assay. The test is classed as functional. The following applies: ATCC 25922, 24 h. The procedure, abridged: (§1)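 Log-phase cultures grown at 37 C in Mueller Hinton broth, diluted to about 5 × 10^5 cells per well, then mixed 1:1 with compound dissolved in water. Growth followed by continuous optical density reading. MIC taken as the lowest concentration giving no OD change after 24 h at 37 C. Tested in duplicate over 2–100 μg/mL; cecropin B (25 μM) served as positive control.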

Test [2] concerns Candida albicans. Nature of the test: Antifungal activity against Candida albicans ATCC 10231 after 48 hrs by microscopy. The test is classed as functional. The following applies: ATCC 10231, 48 h. A digest of the protocol: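 Yeast grown on potato dextrose agar with 2% glucose at room temperature, suspended in potato dextrose broth and counted in a Bürker chamber. Spores at 2 × 10^5/mL final were mixed with compounds dissolved in water and incubated at 37 C. MIC was the lowest concentration with no visible growth at 48 h, scored microscopically. Duplicates over 2–100 μg/mL; cecropin B (6.25 μM) as positive control.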

Test [3] concerns A2058. In words: Anticancer activity against human A2058 cells after 72 hrs by CellTiter-96 cell viability assay. Type of test: functional, cell-based. The note with it: A2058, 72 h. The procedure, abridged:
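A-2058 melanoma cells in exponential growth were seeded, incubated 24 h at 37 C, then exposed to compounds for 72 h. Viability was read by CellTiter96 reagent, 1 h colour development, absorbance at 485 nm. Duplicates over 2–100 μg/mL; IC50 determined.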

The test system of test [4] is Staphylococcus aureus. In words: Antibacterial activity against methicillin-resistant Staphylococcus aureus ATCC 33591 after 24 hrs by microtiter plate assay. The test is classed as functional. The following applies: ATCC 33591, 24 h. A digest of the protocol: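 Log-phase bacteria at about 5 × 10^5 cells per well in Mueller Hinton broth, 37 C, were mixed with compounds dissolved in water, 2–100 μg/mL, in duplicate. Optical density was monitored continuously. MIC was taken as the lowest concentration giving no change in optical density after 24 h. Cecropin B (25 μM) served as positive control.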

Test [5] has as its system Corynebacterium glutamicum. In words: Antibacterial activity against Corynebacterium glutamicum ATTC 13032 after 24 hrs by microtiter plate assay. Type of test: functional. The following applies: ATTC 13032, 24 h. A digest of the protocol:
as §1

In test [6] the test system is Pseudomonas aeruginosa. In words: Antibacterial activity against Pseudomonas aeruginosa ATTC 27853 after 24 hrs by microtiter plate assay. The following applies: ATTC 27853, 24 h. The test is classed as functional. The procedure, abridged:
as §1

For test [7], the system named is Staphylococcus aureus. Nature of the test: Antibacterial activity against Staphylococcus aureus ATTC 9144 after 24 hrs by microtiter plate assay. The test is classed as functional. The note with it: ATTC 9144, 24 h. A digest of the protocol: as §1

≈ marks a conversion by molar mass, not a printed value.

For the compound `NCCCCNC(=O)[C@@]1(O)[C@H](c2c[nH]c3cc(Br)ccc23)[C@@](O)(Cc2c[nH]c3cc(Br)ccc23)C(=O)N1CCCCN` [EUSYNSTYELAMIDE D], the MIC in test [1] amounted to 12.5 µg/mL (≈ 17.7 µM); in test [2], 50 µg/mL (≈ 71 µM); in test [4] it was 20 µg/mL (≈ 28.4 µM); in test [5], 12.5 µg/mL (≈ 17.7 µM); in test [6] it was 25 µg/mL (≈ 35.5 µM); in test [7], 12.5 µg/mL (≈ 17.7 µM). The same compound showed an IC50 in test [3] of 57 µM.

On to `N=C(N)NCCCCN1C(=O)[C@](O)(Cc2c[nH]c3cc(Br)ccc23)[C@@H](c2c[nH]c3cc(Br)ccc23)[C@]1(O)C(=O)NCCCCN` [EUSYNSTYELAMIDE E], for which the MIC in test [1] amounted to 12.5 µg/mL (≈ 16.7 µM); in test [2], 100 µg/mL (≈ 134 µM); in test [4], 20 µg/mL (≈ 26.8 µM); in test [5], 12.5 µg/mL (≈ 16.7 µM); in test [6] it was 25 µg/mL (≈ 33.5 µM); in test [7], 12.5 µg/mL (≈ 16.7 µM). Further, the IC50 in test [3] is 114 µM.

As to `N=C(N)NCCCCNC(=O)[C@@]1(O)[C@H](c2c[nH]c3cc(Br)ccc23)[C@@](O)(Cc2c[nH]c3cc(Br)ccc23)C(=O)N1CCCCN` [EUSYNSTYELAMIDE F], the MIC in test [1] is 12.5 µg/mL (≈ 16.7 µM); in test [2], 50 µg/mL (≈ 67 µM); in test [4], greater than 50 µg/mL; in test [5] it was 6.25 µg/mL (≈ 8.37 µM); in test [6] it was 12.5 µg/mL (≈ 16.7 µM); in test [7], 6.25 µg/mL (≈ 8.37 µM).
